Measured values gathered from unrelated publications.
Lines come from different studies, so protocols differ.

| SMILES | species | matrix | route | dose | notes | Cmax |
| --- | --- | --- | --- | --- | --- | --- |
| Nc1ncn([C@H]2C[C@H](O)[C@@H](CO)O2)c(=O)n1 | female C57BL/6 mouse | plasma | oral | 0.4 mg/kg | – | 118 ng/mL |
| Cc1c(C(=O)O)ccc2c3n(nc12)[C@@H]1[C@H](C3)N(CC2CC2)[C@@]2(C(=O)Nc3cc(Cl)ccc32)[C@H]1c1cccc(Cl)c1F | female mouse | plasma | oral | 5 mg/kg | – | 7400 nM |
| O=C1CCN2C(=O)c3ccccc3C2C(=O)Nc2ccccc21 (centres unmarked) | male Swiss mouse | plasma | oral | 100 mg/kg | – | 617 nM |
| CC(=O)O[C@@]12CO[C@@H]1C[C@H](O)[C@@]1(C)C(=O)[C@H](O)C3=C(C)[C@@H](OC(=O)[C@H](O)[C@@H](NC(=O)OC(C)(C)C)c4ccccc4)C[C@@](O)([C@@H](OC(=O)c4ccccc4)[C@H]21)C3(C)C | male Kunming mouse | plasma | oral | 20 mg/kg | – | 4.1 ng/mL |
| CCN1CCN(Cc2ccc(NC(=O)c3ccc(C)c(NC(=O)c4cncc(-c5cccs5)c4)c3)cc2C(F)(F)F)CC1 | mouse | plasma | intraperitoneal | 10 mg/kg | single dose | 488 ng/mL |
| O=C(ONc1nc2nonc2nc1Nc1ccccc1F)c1ccc(OC(F)(F)F)cc1 | male C57BL/6 mouse | plasma | oral | 10 mg/kg | – | 1.9 nM |
| O=C(COc1ccc(N2C(=O)[C@@H]3[C@@H]4C=C[C@@H]([C@H]5C[C@@H]45)[C@@H]3C2=O)cc1)c1cc(Cl)cc(Cl)c1 | mouse | brain | oral | 20 mg/kg | – | 5000 nM |
| C=CS(=O)(=O)c1ccc(Nc2nc(OCC3CCCCC3)c3nc[nH]c3n2)cc1 | male BALB/c mouse | plasma | intraperitoneal | 20 mg/kg | single dose | 190 ng/mL |
